{
  "source": "ChEMBL document CHEMBL4689842",
  "about": "“EUbOPEN Chemogenomics Library wave 1” (2021)",
  "type_in_all_cases": "toxicity, cell-based",
  "key": {"HEK-293T [1]": {"tested_on": "HEK-293T", "assay": "Multiplex assay against HEK293T;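 on Population Tubulin-Different-Phenotype (%): share of the cells with healthy nuclei that show this phenotype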", "conditions": "human", "how_it_was_run": "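Cells stained live at seeding with Hoechst33342, BioTracker Green Microtubule Cytoskeleton Dye, MitoTracker Red and Annexin V Alexa Fluor 680 were imaged on a CQ1 microscope at 37°C and 5% CO2 after compound addition. Their classification by CellPathfinder machine-learning gating ran from Hoechst high-intensity objects versus normal cells, to healthy, pyknosed or fragmented nuclei among normal cells, to mitotic or apoptotic among pyknosed cells. Tubulin, mitochondrial-mass and membrane-permeability phenotypes are per cents of healthy-nucleus cells.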"}, "HEK-293T [2]": {"tested_on": "HEK-293T", "assay": "Incucyte cell viability with HEK293T; further: filed as whole numbers so only -1 and 0 and 1 occur", "conditions": "human, 10 µM, compound concentration 10 uM"}, "Fibroblast": {"tested_on": "Fibroblast", "assay": "Incucyte cell viability with human fibroblast; further: filed as whole numbers so only -1 and 0 and 1 occur", "conditions": "10 µM, compound concentration 10 uM"}, "[3]": {"conditions": "12 h, 1 µM, compound concentration 1 uM, replicate 1"}, "[4]": {"conditions": "12 h, 1 µM, compound concentration 1 uM, replicate 2"}, "[5]": {"conditions": "12 h, 10 µM, compound concentration 10 uM, replicate 1"}, "[6]": {"conditions": "12 h, 10 µM, compound concentration 10 uM, replicate 2"}, "[7]": {"conditions": "24 h, 1 µM, compound concentration 1 uM, replicate 1"}, "[8]": {"conditions": "24 h, 1 µM, compound concentration 1 uM, replicate 2"}, "[9]": {"conditions": "24 h, 10 µM, compound concentration 10 uM, replicate 1"}, "[10]": {"conditions": "24 h, 10 µM, compound concentration 10 uM, replicate 2"}, "[11]": {"conditions": "24 h, replicate number 1, timepoint 24 hours"}},
  "data": [
    {"smiles": "NC(=O)c1ccc2nc(-c3ccc(C4(N)CCC4)cc3)c(-c3ccccc3)n2n1", "note": "[BAY-1125976]", "values": [
      {"measurement": "Population Apoptotic (%)", "setting": "HEK-293T [1]; [3]", "result": 22, "unit": "%"},
      {"measurement": "Population Healthy Nuclei (%)", "setting": "HEK-293T [1]; [3]", "result": 67, "unit": "%"},
      {"measurement": "Population Hoechst High Intensity Objects (%)", "setting": "HEK-293T [1]; [3]", "result": 16, "unit": "%"},
      {"measurement": "Population Mitochondria Different-Phenotype (%)", "setting": "HEK-293T [1]; [3]", "result": 12, "unit": "%"},
      {"measurement": "Population Mitotic Cells (%)", "setting": "HEK-293T [1]; [3]", "result": 77, "unit": "%"},
      {"measurement": "Population Normal (%)", "setting": "HEK-293T [1]; [3]", "result": 83, "unit": "%"},
      {"measurement": "Population Pyknosed Nuclei (%)", "setting": "HEK-293T [1]; [3]", "result": 17, "unit": "%"},
      {"measurement": "Population Tubulin-Different-Phenotype (%)", "setting": "HEK-293T [1]; [3]", "result": 26, "unit": "%"},
      {"measurement": "Total Cell Count", "setting": "HEK-293T [1]; [3]", "result": 688},
      {"measurement": "Population Apoptotic (%)", "setting": "HEK-293T [1]; [4]", "result": 10, "unit": "%"},
      {"measurement": "Population Fragmented Nuclei (%)", "setting": "HEK-293T [1]; [4]", "result": 4, "unit": "%"},
      {"measurement": "Population Healthy Nuclei (%)", "setting": "HEK-293T [1]; [4]", "result": 87, "unit": "%"},
      {"measurement": "Population Hoechst High Intensity Objects (%)", "setting": "HEK-293T [1]; [4]", "result": 4, "unit": "%"},
      {"measurement": "Population Mitochondria Different-Phenotype (%)", "setting": "HEK-293T [1]; [4]", "result": 17, "unit": "%"},
      {"measurement": "Population Mitotic Cells (%)", "setting": "HEK-293T [1]; [4]", "result": 89, "unit": "%"},
      {"measurement": "Population Normal (%)", "setting": "HEK-293T [1]; [4]", "result": 95, "unit": "%"},
      {"measurement": "Population Tubulin-Different-Phenotype (%)", "setting": "HEK-293T [1]; [4]", "result": 38, "unit": "%"},
      {"measurement": "Total Cell Count", "setting": "HEK-293T [1]; [4]", "result": 1223},
      {"measurement": "Population Apoptotic (%)", "setting": "HEK-293T [1]; [5]", "result": 19, "unit": "%"},
      {"measurement": "Population Fragmented Nuclei (%)", "setting": "HEK-293T [1]; [5]", "result": 17, "unit": "%"},
      {"measurement": "Population Healthy Nuclei (%)", "setting": "HEK-293T [1]; [5]", "result": 62, "unit": "%"},
      {"measurement": "Population Hoechst High Intensity Objects (%)", "setting": "HEK-293T [1]; [5]", "result": 15, "unit": "%"},
      {"measurement": "Population Mitochondria Different-Phenotype (%)", "setting": "HEK-293T [1]; [5]", "result": 5, "unit": "%"},
      {"measurement": "Population Mitotic Cells (%)", "setting": "HEK-293T [1]; [5]", "result": 80, "unit": "%"},
      {"measurement": "Population Normal (%)", "setting": "HEK-293T [1]; [5]", "result": 84, "unit": "%"},
      {"measurement": "Population Pyknosed Nuclei (%)", "setting": "HEK-293T [1]; [5]", "result": 19, "unit": "%"},
      {"measurement": "Population Tubulin-Different-Phenotype (%)", "setting": "HEK-293T [1]; [5]", "result": 5, "unit": "%"},
      {"measurement": "Total Cell Count", "setting": "HEK-293T [1]; [5]", "result": 611},
      {"measurement": "Population Apoptotic (%)", "setting": "HEK-293T [1]; [6]", "result": 12, "unit": "%"},
      {"measurement": "Population Fragmented Nuclei (%)", "setting": "HEK-293T [1]; [6]", "result": 7, "unit": "%"},
      {"measurement": "Population Healthy Nuclei (%)", "setting": "HEK-293T [1]; [6]", "result": 87, "unit": "%"},
      {"measurement": "Population Hoechst High Intensity Objects (%)", "setting": "HEK-293T [1]; [6]", "result": 2, "unit": "%"},
      {"measurement": "Population Mitochondria Different-Phenotype (%)", "setting": "HEK-293T [1]; [6]", "result": 8, "unit": "%"},
      {"measurement": "Population Mitotic Cells (%)", "setting": "HEK-293T [1]; [6]", "result": 87, "unit": "%"},
      {"measurement": "Population Normal (%)", "setting": "HEK-293T [1]; [6]", "result": 97, "unit": "%"},
      {"measurement": "Population Pyknosed Nuclei (%)", "setting": "HEK-293T [1]; [6]", "result": 4, "unit": "%"},
      {"measurement": "Total Cell Count", "setting": "HEK-293T [1]; [6]", "result": 1764},
      {"measurement": "Population Apoptotic (%)", "setting": "HEK-293T [1]; [7]", "result": 32, "unit": "%"},
      {"measurement": "Population Hoechst High Intensity Objects (%)", "setting": "HEK-293T [1]; [7]", "result": 15, "unit": "%"},
      {"measurement": "Population Mitochondria Different-Phenotype (%)", "setting": "HEK-293T [1]; [7]", "result": 9, "unit": "%"},
      {"measurement": "Population Mitotic Cells (%)", "setting": "HEK-293T [1]; [7]", "result": 67, "unit": "%"},
      {"measurement": "Population Normal (%)", "setting": "HEK-293T [1]; [7]", "result": 84, "unit": "%"},
      {"measurement": "Population Pyknosed Nuclei (%)", "setting": "HEK-293T [1]; [7]", "result": 10, "unit": "%"},
      {"measurement": "Population Tubulin-Different-Phenotype (%)", "setting": "HEK-293T [1]; [7]", "result": 44, "unit": "%"},
      {"measurement": "Total Cell Count", "setting": "HEK-293T [1]; [7]", "result": 691},
      {"measurement": "Population Apoptotic (%)", "setting": "HEK-293T [1]; [8]", "result": 10, "unit": "%"},
      {"measurement": "Population Fragmented Nuclei (%)", "setting": "HEK-293T [1]; [8]", "result": 19, "unit": "%"},
      {"measurement": "Population Healthy Nuclei (%)", "setting": "HEK-293T [1]; [8]", "result": 76, "unit": "%"},
      {"measurement": "Population Hoechst High Intensity Objects (%)", "setting": "HEK-293T [1]; [8]", "result": 4, "unit": "%"},
      {"measurement": "Population Mitochondria Different-Phenotype (%)", "setting": "HEK-293T [1]; [8]", "result": 5, "unit": "%"},
      {"measurement": "Population Mitotic Cells (%)", "setting": "HEK-293T [1]; [8]", "result": 89, "unit": "%"},
      {"measurement": "Population Normal (%)", "setting": "HEK-293T [1]; [8]", "result": 95, "unit": "%"},
      {"measurement": "Population Pyknosed Nuclei (%)", "setting": "HEK-293T [1]; [8]", "result": 3, "unit": "%"},
      {"measurement": "Population Tubulin-Different-Phenotype (%)", "setting": "HEK-293T [1]; [8]", "result": 42, "unit": "%"},
      {"measurement": "Total Cell Count", "setting": "HEK-293T [1]; [8]", "result": 1875},
      {"measurement": "Population Apoptotic (%)", "setting": "HEK-293T [1]; [9]", "result": 26, "unit": "%"},
      {"measurement": "Population Healthy Nuclei (%)", "setting": "HEK-293T [1]; [9]", "result": 77, "unit": "%"},
      {"measurement": "Population Hoechst High Intensity Objects (%)", "setting": "HEK-293T [1]; [9]", "result": 11, "unit": "%"},
      {"measurement": "Population Mitochondria Different-Phenotype (%)", "setting": "HEK-293T [1]; [9]", "result": 4, "unit": "%"},
      {"measurement": "Population Mitotic Cells (%)", "setting": "HEK-293T [1]; [9]", "result": 73, "unit": "%"},
      {"measurement": "Population Normal (%)", "setting": "HEK-293T [1]; [9]", "result": 88, "unit": "%"},
      {"measurement": "Population Pyknosed Nuclei (%)", "setting": "HEK-293T [1]; [9]", "result": 8, "unit": "%"},
      {"measurement": "Population Tubulin-Different-Phenotype (%)", "setting": "HEK-293T [1]; [9]", "result": 8, "unit": "%"},
      {"measurement": "Total Cell Count", "setting": "HEK-293T [1]; [9]", "result": 699},
      {"measurement": "Population Apoptotic (%)", "setting": "HEK-293T [1]; [10]", "result": 6, "unit": "%"},
      {"measurement": "Population Fragmented Nuclei (%)", "setting": "HEK-293T [1]; [10]", "result": 23, "unit": "%"},
      {"measurement": "Population Healthy Nuclei (%)", "setting": "HEK-293T [1]; [10]", "result": 74, "unit": "%"},
      {"measurement": "Population Hoechst High Intensity Objects (%)", "setting": "HEK-293T [1]; [10]", "result": 3, "unit": "%"},
      {"measurement": "Population Mitochondria Different-Phenotype (%)", "setting": "HEK-293T [1]; [10]", "result": 1, "unit": "%"},
      {"measurement": "Population Mitotic Cells (%)", "setting": "HEK-293T [1]; [10]", "result": 93, "unit": "%"},
      {"measurement": "Population Normal (%)", "setting": "HEK-293T [1]; [10]", "result": 96, "unit": "%"},
      {"measurement": "Population Pyknosed Nuclei (%)", "setting": "HEK-293T [1]; [10]", "result": 2, "unit": "%"},
      {"measurement": "Population Tubulin-Different-Phenotype (%)", "setting": "HEK-293T [1]; [10]", "result": 6, "unit": "%"},
      {"measurement": "Total Cell Count", "setting": "HEK-293T [1]; [10]", "result": 3086},
      {"measurement": "Growth Rate", "setting": "HEK-293T [2]; 6 h, replicate number 1, timepoint 6 hours", "result": 0},
      {"measurement": "Growth Rate", "setting": "HEK-293T [2]; 12 h, replicate number 1, timepoint 12 hours", "result": 0},
      {"measurement": "Growth Rate", "setting": "HEK-293T [2]; 18 h, replicate number 1, timepoint 18 hours", "result": 0},
      {"measurement": "Growth Rate", "setting": "HEK-293T [2]; [11]", "result": 0},
      {"measurement": "Growth Rate", "setting": "Fibroblast; 0 h, replicate number 1, timepoint 0 hours", "result": 1},
      {"measurement": "Growth Rate", "setting": "Fibroblast; 0 h, replicate number 2, timepoint 0 hours", "result": 0},
      {"measurement": "Growth Rate", "setting": "Fibroblast; [11]", "result": 1}
    ]}
  ]
}
